# Assay outcomes from PubChem.
# SENP6 inh = blocks the human protease SENP6; Recombinant SENP6 catalytic domain, aminoluciferin luminescence; hit rate 1.8% among 330,000; AID 2599; inhibition, % at 10 µM; Q9GZR1;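 active = inhibition above about 50% at the single tested dose, limit read from the data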
# SENP7 inh = blocks the human protease SENP7; Q9BQF6; recombinant SENP7, Z-RLRGG-aminoluciferin luminescence, 40 min; inhibition, % at 5 µM; hit rate 1.5% among 330,000; AID 434973;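 active = inhibition above about 50% at the single test dose, limit read from the data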
# Target sequence (Q9BQF6 706-1050 limits assumed): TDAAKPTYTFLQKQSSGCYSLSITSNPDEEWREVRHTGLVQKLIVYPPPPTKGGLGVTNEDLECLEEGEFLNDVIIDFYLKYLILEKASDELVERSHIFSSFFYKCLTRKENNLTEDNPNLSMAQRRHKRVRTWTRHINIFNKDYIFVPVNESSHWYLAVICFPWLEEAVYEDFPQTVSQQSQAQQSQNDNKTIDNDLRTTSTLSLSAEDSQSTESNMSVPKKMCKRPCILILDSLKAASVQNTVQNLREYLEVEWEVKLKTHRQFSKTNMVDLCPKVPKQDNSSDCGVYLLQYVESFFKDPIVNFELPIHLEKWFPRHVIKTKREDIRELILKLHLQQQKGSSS
# SENP8 block-1 = SENP8 (human) protease inhibition. Q96LD8. recombinant SENP8, Nedd8 substrate fluorescence. inhibition, % at 20 µM. hit rate 0.64% among 360,000; in the data active = inhibition mostly above about 40%, no sharp cut-off; inactive = mostly below about 27%
# Platelet DG rel = modulates dense granule release in human platelets | human platelet-rich plasma, SFLLRN dense granule ATP release, luminescence | inhibition, %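 (compounds screened at 7.5 µM in platelet-rich plasma)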 | hit rate 0.22% among 300,000 | AID 1663;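 active = mean replicate score, as percent of positive control, at or above 50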
# SENP1 FRET inh = inhibitors of human SENP1 SUMO protease catalytic domain. Q9P0U3. recombinant SENP1 catalytic domain, CyPet-SUMO1-YPet FRET cleavage. inhibition, % at 10 µM. hit rate 0.21% among 360,000. AID 624204;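 active = inhibition at least 30% at 10 µM, raw YFP signal under a set limit, fluorescence ratio 0.5 to 1.5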
# Target sequence (Q9P0U3 419-644 limits assumed): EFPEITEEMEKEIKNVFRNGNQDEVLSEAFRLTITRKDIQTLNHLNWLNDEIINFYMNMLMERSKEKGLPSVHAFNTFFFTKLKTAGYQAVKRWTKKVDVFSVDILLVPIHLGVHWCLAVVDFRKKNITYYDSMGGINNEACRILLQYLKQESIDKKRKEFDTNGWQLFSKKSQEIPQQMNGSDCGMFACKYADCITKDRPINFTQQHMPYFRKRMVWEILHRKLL
#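 system = hSENP1 catalytic domain, recombinant | reagent = SFCypet-SUMO1-SFYpet substrate at 25 nM | doses = one dose per compound, 10 µM, 0.5% DMSO | incubation = enzyme reaction for 50 min at room temperature, dark | measured by = FRET, CFP and YFP emission | controls = no-enzyme low, enzyme-DMSO high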
# SENP8 block-2 = SENP8 protease inhibition | purified SENP8, Z-RLRGG-aminoluciferin cleavage, luminescence | Q96LD8 | inhibition, % at 10 µM | hit rate 1.2% among 330,000; in the data active = inhibition above about 50%
# SENP8 conf = human SENP8 inhibition, confirmed; shares compounds with SENP7 inh; Recombinant SENP8, Z-RLRGG-aminoluciferin luminescence, 60 min; inhibition, % at 12.5 µM; hit rate 40% among 6,200; AID 488912;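 active = mean inhibition across replicates above about 50%, limit read from the data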
# SENP6 conf = human SENP6 inhibition, confirmed; recombinant SENP6, Z-RLRGG-aminoluciferin luminescence; inhibition, % at 12.5 µM; shares compounds with SENP7 inh; AID 488915; hit rate 58% among 6,200
# SENP7 confirm = human SENP7 inhibition, confirmed; shares compounds with SENP7 inh; recombinant SENP7, Z-RLRGG-aminoluciferin luminescence, 40 min; inhibition, % at 12.5 µM; hit rate 69% among 6,200
# Casp3 SENP sel = selectivity test for SENP inhibitors: human caspase-3 inhibition; inhibition, % at 12.5 µM; hit rate 60% among 6,200; purified caspase-3, Z-DEVD-aminoluciferin luminescence, 60 min; AID 488918; shares compounds with SENP7 inh;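 active = mean inhibition above about 50%, limit read from the data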
# Luc interf = luminescence interference (SENP counter-screen); Pre-incubated SENP8/Z-RLRGG-aminoluciferin, luciferase luminescence interference; shares compounds with SENP7 inh; hit rate 39% among 6,200; inhibition, % at 12.5 µM;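 active = mean inhibition above about 50% when retested at one dose, limit read from the data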
# Hits are given with their value; 0 = inactive; ? = inconclusive; - = not tested or not shown. The list is not random: actives were taken first. Their share in the collection is about 2.6%.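 The calls were made as follows, unless noted: active = mean inhibition above about 50% in the one-dose retest (limit read from the data); inactive = the rest.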
SMILES,SENP6 inh,SENP7 inh,SENP8 block-1,Platelet DG rel,SENP1 FRET inh,SENP8 block-2,SENP8 conf,SENP6 conf,SENP7 confirm,Casp3 SENP sel,Luc interf
Cn1c(-c2ncc(F)cc2F)cc2onc(-c3c(F)cccc3Cl)c2c1=O,0,0,0,-,0,0,-,-,-,-,-
Cc1cccc(/C=C/C(=O)c2ccc(N3CCOCC3)cc2)c1,89.1,92.4,-,0,-,84.4,0,0,0,55.2,80.2
Nc1ccccc1N=Nc1ccccc1N,85.9,84.6,0,0,0,77.4,84.8,82.8,96.4,73.1,63.6
OC[C@@H]1CN(CCN2CCOCC2)C[C@H](n2cnc3c(NC4CCC4)ncnc32)O1,-,-,0,-,0,-,-,-,-,-,-
O=C(NCC(=O)N1CCN(Cc2ccccc2)CC1)c1cc(Cl)cc([N+](=O)[O-])c1,0,0,0,-,0,0,-,-,-,-,-
CCn1nc(C)c(CN2CCC(C(=O)Nc3cccc(-c4cccc(Cl)c4)c3)CC2)c1C,0,0,0,0,0,0,-,-,-,-,-
COc1ccc(NC(=S)Nc2cccc3cnccc23)cc1,88.3,66.6,0,0,0,0,0,0,0,0,0
O=C(Nc1ccc(N2CCCC2)c(Cl)c1)c1ccc([N+](=O)[O-])cc1,0,0,0,0,0,0,-,-,-,-,-
Cc1ccc(N2NC(=O)/C(=C/c3ccc(-c4ccc(Cl)c(C(=O)O)c4)o3)C2=O)cc1,0,0,0,0,0,0,-,-,-,-,-
Cc1ccc(NC(=O)COc2ccccc2[N+](=O)[O-])nc1,72.3,69.5,0,0,0,0,0,0,81.4,79.1,0
COc1ccc(-c2c(C#N)c(N)nc3c2CCC3)cc1,0,0,0,0,0,0,-,-,-,-,-
O=C(Oc1ccc2c(c1)OCO2)c1cc2c(s1)CCC2,80.8,68.3,0,0,0,60.2,76.1,73.9,89.0,56.5,64.7
CC(=O)c1ccc(N=Nc2ccc(N(C)C)cc2)cc1,54,93,0,0,0,75,0,0,0,53,0
COC(=O)c1sc(NC(=O)c2ccc(C)o2)nc1C,0,0,0,?,0,0,-,-,-,-,-
COc1c(Cl)cc(C(=O)Nc2ccccc2C(=O)O)cc1Cl,76,0,0,0,0,69,81,79,86,0,84
NS(=O)(=O)c1ccc(NC2=CC(=O)C(=O)c3ccccc32)cc1,87,0,50,0,0,88,0,94,84,0,0
CCOC(=O)c1ccc(S(=O)(=O)NNC(=O)c2ccc3c(c2)nc(C)n3CC)cc1,0,0,0,0,0,0,-,-,-,-,-
CCCOc1ccc(-c2nnc(-c3cccs3)o2)cc1,80,0,0,0,0,0,0,0,0,0,0
CCCCCC(=O)Nc1ccc(C(=O)COC(=O)c2ccccn2)cc1,0,0,0,0,0,0,-,-,-,-,-
Clc1ccccc1CONc1ncnc2nonc12,62,0,0,0,0,0,0,0,71,53,61
N=C1S/C(=C\c2ccco2)C(=O)N1c1nccs1,58,0,0,0,0,53,0,0,0,0,0
COc1ccccc1-c1nnc(-c2ccc(C)cc2)o1,55.5,55.2,0,0,0,0,50.5,0,74.0,54.1,55.7
O=C(CCN1C(=O)/C(=C\C=C\c2ccccc2)SC1=S)Nc1ccc(C(=O)O)cc1,59,0,0,0,0,60,-,-,-,-,-
Oc1ccc(N=Nc2ccccc2)cc1,82,68,0,0,0,74,81,80,91,57,83
CCCCC(=O)N(C)c1c(C)nc2ccc(C(=O)N(C)Cc3ccco3)cn12,-,-,0,-,0,-,-,-,-,-,-
SMILES,SENP6 inh,SENP7 inh,SENP8 block-1,Platelet DG rel,SENP1 FRET inh,SENP8 block-2,SENP8 conf,SENP6 conf,SENP7 confirm,Casp3 SENP sel,Luc interf
O=C(Nc1ccc2c(c1)OCO2)c1nn(-c2ccccc2)c(=O)c2ccccc12,0,0,0,0,0,0,-,-,-,-,-
O=C(COC(=O)c1ccccc1O)Nc1cccc2ccccc12,0,0,0,-,0,0,-,-,-,-,-
CCCc1cc(-c2ccc3c(c2)COc2c4ccccc4nn2-3)on1,93,91,0,0,0,89,0,0,0,64,0
Cc1ccc(O)c(N=NC2=C(O)CC(C)(C)CC2=O)c1,0,0,42.1,0,0,0,-,-,-,-,-
Cc1c(C(=O)N/N=C/c2cccc(O)c2)nnn1-c1nonc1N,0,0,0,0,0,0,-,-,-,-,-
Cc1ccnc(NS(=O)(=O)c2cc(-c3cc(C)no3)ccc2C(C)C)c1,0,0,0,0,0,0,-,-,-,-,-
COc1ccc(NC(=O)CN2CCN(S(=O)(=O)N3CCCCCC3)CC2)cc1,0,0,0,0,0,0,-,-,-,-,-
COc1ccc(C(=O)NC2CCN(C(=S)NCc3ccco3)CC2)cc1,0,60,0,0,0,0,0,0,0,0,0
Cc1cccc(NC(=O)c2ccoc2C)n1,0,0,0,0,0,0,-,-,-,-,-
O=C1/C(=C/c2cccc([N+](=O)[O-])c2)Oc2cc(O)ccc21,67.4,0,0,0,0,54.4,0,0,0,0,0
O=C(CN1C(=O)c2cccnc2Oc2ccc(Cl)cc21)NC1CCCCC1,0,0,0,0,0,0,-,-,-,-,-
O=C(Nc1ccc(F)cc1F)c1ccc2c(c1)OCCO2,89,89,0,0,0,78,0,82,98,93,56
C#CCN(Cc1ccco1)C(=O)c1ccc(OC2CCN(Cc3ccccn3)CC2)cc1,0,0,0,0,0,0,-,-,-,-,-
CC(OC(=O)c1ccc([N+](=O)[O-])s1)C(=O)Nc1ncc(Cl)cc1Cl (stereo unspecified),60.0,0,0,0,0,61.6,0,0,0,0,0
Cc1cc(C)c2oc(-c3cccc(N)c3)nc2c1,0,0,0,0,0,0,-,-,-,-,-
Cc1cc(/C(N)=N/OC(=O)c2ccccc2Cl)no1,81,88,0,-,0,77,85,84,97,93,86
O=[N+]([O-])c1cc(Cl)ccc1-c1nc(-c2ccncc2)no1,0,0,0,0,0,0,-,-,-,-,-
CCN(CC(=O)Nc1c(F)cccc1F)C(=O)c1ccc(N2C(=O)c3ccccc3C2=O)cc1,0,0,0,0,0,0,-,-,-,-,-
CCCCc1c(-c2ccc(F)cc2)ncn1CCc1ccccc1OC,-,-,0,-,0,-,-,-,-,-,-
